Measured values published in ChEMBL document CHEMBL3877241 (J Med Chem, 2016).
Active and inactive are the calls of the source. The calls are words filed in the database; no cut-off is given here.

Legend:
Histone deacetylase 1 = Histone deacetylase 1 (Homo sapiens, UniProt Q13547); experiment: Inhibition of full length human recombinant C-terminal FLAG/His-tagged HDAC1 (1 to 482 residues) expressed in sf21 cells preincubated with enzyme followed by fluorogenic Arg-His-Lys-Lys(Ac)-AMC substrate addition measured after 2 hrs by fluorescence assay
[1] = Antiproliferative activity against mouse TAMH cells after 24 hrs by CellTiter-Glo assay; assay type: ADME, cell-based
[2] = Antiproliferative activity against human MDA-MB-231 cells after 72 hrs by MTT assay; assay type: functional, cell-based; conditions: MDA-MB-231, 72 h
[3] = molecular target: T1, Protein deacetylase HDAC6 (Homo sapiens, UniProt Q9UBN7); experiment: Inhibition of full length human recombinant N-terminal GST-tagged HDAC6 (1 to 1215 residues) expressed in sf9 cells preincubated with enzyme followed by fluorogenic Arg-His-Lys-Lys(Ac)-AMC substrate addition measured after 2 hrs by fluorescence assay
T1 sequence (Q9UBN7 whole entry): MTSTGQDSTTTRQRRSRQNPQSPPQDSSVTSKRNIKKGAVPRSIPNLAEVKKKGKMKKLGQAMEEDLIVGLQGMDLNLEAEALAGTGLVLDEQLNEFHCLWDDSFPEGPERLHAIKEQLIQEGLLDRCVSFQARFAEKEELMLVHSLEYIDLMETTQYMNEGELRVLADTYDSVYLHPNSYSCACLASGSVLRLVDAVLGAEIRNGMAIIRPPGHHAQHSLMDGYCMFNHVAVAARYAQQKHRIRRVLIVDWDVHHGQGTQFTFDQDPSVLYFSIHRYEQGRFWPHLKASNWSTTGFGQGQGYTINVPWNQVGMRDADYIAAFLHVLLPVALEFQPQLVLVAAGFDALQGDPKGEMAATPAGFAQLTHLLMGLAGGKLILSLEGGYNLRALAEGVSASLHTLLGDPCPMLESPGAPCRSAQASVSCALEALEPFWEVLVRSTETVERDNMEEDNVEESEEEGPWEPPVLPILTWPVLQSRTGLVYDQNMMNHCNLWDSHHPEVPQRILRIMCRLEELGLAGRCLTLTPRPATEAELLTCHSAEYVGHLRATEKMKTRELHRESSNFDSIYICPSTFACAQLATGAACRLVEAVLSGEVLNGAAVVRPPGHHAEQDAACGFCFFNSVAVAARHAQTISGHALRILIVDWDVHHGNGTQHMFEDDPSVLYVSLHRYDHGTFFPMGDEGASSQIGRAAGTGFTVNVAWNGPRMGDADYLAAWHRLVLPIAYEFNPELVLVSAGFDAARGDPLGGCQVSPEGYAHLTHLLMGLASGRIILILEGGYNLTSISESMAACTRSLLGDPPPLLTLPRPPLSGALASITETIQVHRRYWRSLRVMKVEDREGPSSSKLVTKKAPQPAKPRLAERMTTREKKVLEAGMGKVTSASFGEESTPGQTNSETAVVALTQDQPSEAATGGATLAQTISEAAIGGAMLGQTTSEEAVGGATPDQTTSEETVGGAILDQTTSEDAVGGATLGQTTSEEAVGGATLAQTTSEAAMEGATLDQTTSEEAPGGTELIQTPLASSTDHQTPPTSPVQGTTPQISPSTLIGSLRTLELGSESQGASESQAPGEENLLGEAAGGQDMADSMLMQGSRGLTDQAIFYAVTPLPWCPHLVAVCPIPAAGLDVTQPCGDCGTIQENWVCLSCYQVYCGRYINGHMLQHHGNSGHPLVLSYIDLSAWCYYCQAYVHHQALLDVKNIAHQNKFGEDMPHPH

[4] = Therapeutic index, ratio of IC50 for mouse TAMH cells to IC50 for human cancer cells; conditions: cancer cell lines
[5] = molecular target: T2, Tyrosine-protein kinase JAK2 (Homo sapiens, UniProt O60674); experiment: Inhibition of JAK2 (unknown origin) preincubated for 20 mins followed by [33P]ATP addition measured after 120 mins by Hotspot assay
cells = assay type: functional, cell-based; conditions: Homo sapiens, HEL 92.1.7, 36 h
[6] = Half life in rat liver microsomes at 3 uM preincubated for 5 mins followed by NADPH addition by LC-MS/MS analysis; assay type: ADME
Outline: (§1)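 Male and female rat liver microsomes (0.3 mg protein/mL final) with compound at 3 μM final in 0.1 M phosphate buffer pH 7.4. Preincubated 5 min at 37 °C, then started with NADPH (1 mM final). Sampled at 0, 5, 10, 15, 30 and 45 min and quenched with cold acetonitrile containing internal standard. Read by LC-MS/MS; run in triplicate; midazolam (3 μM) as positive control.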

[7] = Antiproliferative activity against human HL60 cells; assay type: functional, cell-based; conditions: HL-60
[8] = Antiproliferative activity against human Jurkat cells; assay type: functional, cell-based
[9] = Antiproliferative activity against human HCT116 cells after 72 hrs by MTT assay; assay type: functional, cell-based; conditions: HCT-116, 72 h
Outline: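 MTT viability after 72 h exposure. Cells seeded at 2500/well and left 24 h before compound addition; DMSO at 0.5% v/v final. MTT added in FBS-free medium for 3 h at 37 °C, formazan dissolved in DMSO, absorbance read at 570 nm. IC50 from a sigmoidal fit of % viability vs log concentration; triplicates on separate occasions using two different stock solutions.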

[10] = Antiproliferative activity against human MCF7 cells after 72 hrs by MTT assay; assay type: functional, cell-based; conditions: MCF7, 72 h
[11] = Antiproliferative activity against human PC3 cells after 72 hrs by MTT assay; assay type: functional, cell-based; conditions: PC-3, 72 h
[12] = Apparent intrinsic clearance in rat liver microsomes at 3 uM preincubated for 5 mins followed by NADPH addition measured after 45 mins by LC-MS/MS analysis; assay type: ADME; conditions: read-out: CLH(app); outline: as §1
[13] = Antiproliferative activity against human OPM2 cells after 48 hrs by CellTiter-Glo assay; assay type: functional, cell-based; conditions: OPM-2, 48 h
Outline: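 OPM2 grown in RPMI 1640 with 10% FBS and penicillin/streptomycin at 37 °C, 5% CO2. Treated at 25,000 cells/well in triplicate for 48 h. Viability read by CellTiter-Glo luminescence. IC50 taken from a sigmoidal fit of % viability vs log concentration.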

[14] = Antiproliferative activity against human NKYS cells after 48 hrs by CellTiter-Glo assay; assay type: functional, cell-based
[15] = Antiproliferative activity against human PC3 cells after 48 hrs by CellTiter-Glo assay; assay type: functional, cell-based; conditions: PC-3, 48 h
[16] = Antiproliferative activity against human KMS-12-BM cells after 48 hrs by CellTiter-Glo assay; assay type: functional, cell-based
[17] = molecular target: T2, Tyrosine-protein kinase JAK2; experiment: Inhibition of JAK2 in IL-6-stimulated human MOLM14 cells assessed as suppression of STAT3 phosphorylation at TY705 residue at 0.1 uM pretreated for 3 hrs followed by IL-6 stimulation by immunoblot method; assay type: cell-based; conditions: MOLM-14
Outline: (§2)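 KMS-12-BM or MOLM-14 cells pretreated with compound for 3 h, then stimulated with IL-6 (10 ng/mL) for 15 min. Lysates immunoblotted for p-STAT3 (Y705) and re-probed for total STAT3. Reference JAK2 inhibitor used at 2 μM in KMS-12-BM and 0.1 μM in MOLM-14.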

[18] = Antiproliferative activity against HEL 92.1.7 cells harboring JAK2 V617F mutant after 48 hrs by CellTiter-Glo assay; assay type: functional, cell-based; conditions: Homo sapiens, HEL 92.1.7, 48 h
[19] = system: Tyrosine-protein kinase JAK2 (Homo sapiens), O60674 [V617F]; experiment: Induction of JAK2 V617F mutant phosphorylation at Y1007/8 residues in HEL 92.1.7 cells after 1 hr by immunoblot method; assay type: cell-based
Outline: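 HEL92.1.7 cells seeded at 5x10^5/mL and treated 1 h at 0, 0.1, 0.5 and 1 μM. Lysed in RIPA with phosphatase/protease inhibitors, run on 10% SDS-PAGE and blotted to PVDF. Probed for acetyl-tubulin, acetyl-H3 (Lys9/Lys14), p-JAK2 (Y1007/1008) and p-STAT5 (Tyr694); membranes re-probed for tubulin, H3, JAK2 and STAT5. Quantified by densitometry.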

[20] = Antiproliferative activity against human HCT116 cells after 48 hrs by CellTiter-Glo assay; assay type: functional, cell-based; conditions: HCT-116, 48 h
[21] = Antiproliferative activity against human Jurkat cells after 48 hrs by CellTiter-Glo assay; assay type: functional, cell-based
[22] = molecular target: T2, Tyrosine-protein kinase JAK2; experiment: Inhibition of JAK2 in IL-6-stimulated human KMS-12-BM cells assessed as suppression of STAT3 phosphorylation at TY705 residue at 2 uM pretreated for 3 hrs followed by IL-6 stimulation by immunoblot method; outline: as §2
[23] = Antiproliferative activity against human MOLM14 cells harboring FLT3-ITD mutant after 48 hrs by CellTiter-Glo assay; assay type: functional, cell-based; conditions: MOLM-14, 48 h
[24] = Antiproliferative activity against human MCF7 cells after 48 hrs by CellTiter-Glo assay; assay type: functional, cell-based; conditions: MCF7, 48 h
[25] = Antiproliferative activity against human KG1 cells after 48 hrs by CellTiter-Glo assay; assay type: functional, cell-based; conditions: KG-1, 48 h
[26] = Antiproliferative activity against human KHYG cells after 48 hrs by CellTiter-Glo assay; assay type: functional, cell-based
[27] = molecular target: T3, Protein deacetylase HDAC6 (Homo sapiens) (UniProt Q9UBN7); experiment: Inhibition of full length human recombinant N-terminal GST-tagged HDAC6 (1 to 1215 residues) expressed in sf9 cells at 10 uM preincubated with enzyme followed by fluorogenic Arg-His-Lys-Lys(Ac)-AMC substrate addition measured after 2 hrs by fluorescence assay relative to control
T3 sequence (whole entry): T1 sequence (Q9UBN7 whole entry)

MOLM-14 [28] = experiment: Induction of apoptosis in human MOLM14 cells assessed as late apoptotic cells at 1 uM after 48 hrs by Annexin-V FITC/propidium iodide staining based flow cytometry (reference value: 2.1 to 2.2%); assay type: functional
Outline: (§3)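 MOLM-14 cells treated 48 h at the stated concentrations; doxorubicin as positive control. Stained with Annexin V-FITC and propidium iodide and analysed by flow cytometry (at least 10,000 events). Gated quadrants: Annexin V−/PI− viable, Annexin V+/PI− early apoptotic, Annexin V+/PI+ late apoptotic.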

MOLM-14 [29] = experiment: Induction of apoptosis in human MOLM14 cells assessed as early apoptotic cells at 1 uM after 48 hrs by Annexin-V FITC/propidium iodide staining based flow cytometry (reference value: 3.6 to 3.7%); assay type: functional; outline: as §3
MOLM-14 [30] = experiment: Induction of apoptosis in human MOLM14 cells assessed as live cells at 1 uM after 48 hrs by Annexin-V FITC/propidium iodide staining based flow cytometry (reference value: 94 to 94.1%); assay type: functional; outline: as §3
MOLM-14 [31] = experiment: Induction of apoptosis in human MOLM14 cells assessed as necrotic cells at 1 uM after 48 hrs by Annexin-V FITC/propidium iodide staining based flow cytometry (reference value: 0.1%); assay type: functional; outline: as §3

T2 sequence (O60674 whole entry): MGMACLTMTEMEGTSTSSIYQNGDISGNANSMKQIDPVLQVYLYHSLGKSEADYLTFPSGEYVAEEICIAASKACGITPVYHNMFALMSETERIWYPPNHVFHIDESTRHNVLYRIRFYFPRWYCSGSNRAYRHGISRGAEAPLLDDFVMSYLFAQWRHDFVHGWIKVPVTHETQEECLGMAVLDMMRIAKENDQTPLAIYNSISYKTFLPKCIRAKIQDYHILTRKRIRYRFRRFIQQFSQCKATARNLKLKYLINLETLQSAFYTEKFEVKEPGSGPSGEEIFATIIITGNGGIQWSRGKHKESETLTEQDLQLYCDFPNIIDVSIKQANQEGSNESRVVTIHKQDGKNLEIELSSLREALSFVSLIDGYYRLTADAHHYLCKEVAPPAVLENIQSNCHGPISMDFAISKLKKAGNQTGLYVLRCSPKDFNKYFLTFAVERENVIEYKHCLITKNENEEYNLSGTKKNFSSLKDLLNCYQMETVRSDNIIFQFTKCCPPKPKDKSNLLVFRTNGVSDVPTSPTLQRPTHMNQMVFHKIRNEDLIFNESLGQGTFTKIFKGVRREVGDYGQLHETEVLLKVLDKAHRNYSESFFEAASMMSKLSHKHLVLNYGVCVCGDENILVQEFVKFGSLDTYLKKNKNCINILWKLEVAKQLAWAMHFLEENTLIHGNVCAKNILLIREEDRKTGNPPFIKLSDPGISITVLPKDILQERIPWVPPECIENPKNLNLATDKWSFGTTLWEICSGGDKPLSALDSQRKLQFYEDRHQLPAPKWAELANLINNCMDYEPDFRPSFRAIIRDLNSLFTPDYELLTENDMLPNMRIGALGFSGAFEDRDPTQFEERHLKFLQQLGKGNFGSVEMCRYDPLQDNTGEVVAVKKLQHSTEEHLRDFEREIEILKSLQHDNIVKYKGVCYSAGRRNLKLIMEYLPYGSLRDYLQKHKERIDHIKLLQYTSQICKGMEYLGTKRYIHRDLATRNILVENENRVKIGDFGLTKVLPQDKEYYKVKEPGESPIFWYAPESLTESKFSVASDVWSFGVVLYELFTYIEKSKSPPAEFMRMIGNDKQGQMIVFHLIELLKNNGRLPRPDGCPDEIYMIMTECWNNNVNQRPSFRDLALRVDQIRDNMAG
Histone deacetylase 1, sequence (Q13547 whole entry, the tested form may be a part): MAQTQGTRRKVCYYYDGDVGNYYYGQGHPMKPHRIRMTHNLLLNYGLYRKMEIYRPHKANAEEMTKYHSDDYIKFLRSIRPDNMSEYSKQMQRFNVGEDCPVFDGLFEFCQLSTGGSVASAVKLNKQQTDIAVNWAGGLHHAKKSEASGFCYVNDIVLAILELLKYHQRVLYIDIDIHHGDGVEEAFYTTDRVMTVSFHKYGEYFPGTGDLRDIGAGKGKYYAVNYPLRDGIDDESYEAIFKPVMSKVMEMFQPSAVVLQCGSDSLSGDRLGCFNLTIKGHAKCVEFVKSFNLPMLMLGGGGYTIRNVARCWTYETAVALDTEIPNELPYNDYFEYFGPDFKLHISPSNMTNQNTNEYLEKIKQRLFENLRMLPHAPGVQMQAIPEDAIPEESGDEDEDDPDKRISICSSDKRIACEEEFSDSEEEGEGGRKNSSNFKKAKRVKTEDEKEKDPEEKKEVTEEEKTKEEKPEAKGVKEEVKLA
Tyrosine-protein kinase JAK2 (Homo sapiens), O60674 [V617F], sequence (O60674 whole entry V617F): as the sequence (O60674 whole entry) above, with V617F counted along it

SMILES | IC50 (Histone deacetylase 1) | IC50 [3] | IC50 [5] | IC50 (cells) | IC50 [1] | IC50 [2] | IC50 [7] | IC50 [8] | IC50 [9] | IC50 [10] | IC50 [11] | IC50 [13] | also measured
O=C(CCCCCCC(=O)Nc1ccccc1)NO [VORINOSTAT] | – | – | – | – | – | – | 2280 nM | – | 1850 nM | – | – | 2910 nM | –
O=C(O)CCCCCC(=O)Nc1ccc(NCCOc2ccc3cc2COC/C=C/COCc2cccc(c2)-c2ccnc(n2)N3)cc1 | – | – | – | – | – | – | – | – | – | – | – | – | inhibition [27]: 20 to 24%
COc1cccc2c1C(=O)c1c(O)c3c(c(O)c1C2=O)C[C@@](O)(C(=O)CO)C[C@@H]3O[C@H]1C[C@H](N)[C@H](O)[C@H](C)O1 [DOXORUBICIN] | – | – | – | – | – | – | – | – | – | – | – | – | Activity (MOLM-14 [28]): 59.9%; Activity (MOLM-14 [29]): 38.8%; Activity (MOLM-14 [30]): 0.8%; Activity (MOLM-14 [31]): 0.4%

Now from value to molecule, other results behind:

IC50 (Histone deacetylase 1) | IC50 [3] | IC50 [5] | IC50 (cells) | SMILES | IC50 [1] | IC50 [2] | IC50 [7] | IC50 [8] | IC50 [9] | IC50 [10] | IC50 [11] | IC50 [13] | also measured
2340 nM | 15.8 nM | 5 nM | > 2000 nM | O=C(CCCCCCCOc1ccc2cc1COC/C=C/COCc1cccc(c1)-c1ccnc(n1)N2)NO | 5260 nM | 6440 nM | > 4000 nM | 2480 nM | 6230 nM | 9480 nM | 10100 nM | – | selectivity ratio [4]: 1.8; half-life at 3 µM [6]: 21 to 23.4 min; CLint scaled at 3 µM [12]: 200 to 225 mL/min/kg
4070 nM | 28 nM | 4.3 nM | > 2000 nM | O=C(CCCCCOc1ccc2cc1COC/C=C/COCc1cccc(c1)-c1ccnc(n1)N2)NO | – | 8070 nM | > 4000 nM | 2900 nM | 2560 nM | 4810 nM | 8110 nM | – | –
– | – | – | 1170 nM | C1=N/C2=N/c3ccc(OCCN4CCCC4)c(c3)COC/C=C/COCc3cccc(c3)C(=C1)N2 [PACRITINIB] | 3680 nM | 2430 nM | 1780 nM | 1090 nM | 880 nM | 290 nM | 2410 nM | 1210 nM | IC50 [14]: 1600 nM; IC50 [15]: 770 nM; IC50 [16]: 750 nM; inhibition [17]: Active; IC50 [18]: 1730 nM; Activity [19]: Active; IC50 [20]: 1690 nM; IC50 [21]: 839 nM; inhibition [22]: Active; IC50 [23]: 79 nM; IC50 [24]: 850 nM; IC50 [25]: 1480 nM; IC50 [26]: 1240 nM
